From paper PMC2118398 (The Journal of Experimental Medicine, 2006)

Legend:
[1] = target: CXCR7 (SDF-1 binding site on MCF-7 cells) (Homo sapiens, UniProt P25106); test: Radioligand
[2] = target: CXCR4 (CEM-NKr cells) (Homo sapiens, UniProt P61073); test: 125I SDF-1 competition binding to CEM-NKr cells
Summary of the method: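 Whole CEM-NKr cells were incubated with 125I SDF-1 in the presence of unlabeled SDF-1α, a CXCR4 antagonist, or a CXCR7 antagonist as competitors. Cell-bound radioactivity was counted in a γ counter.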

[3] = test system: CEM-NKr cells; test: Calcium mobilization in CEM-NKr cells; assay type: cell-based, human; conditions: unpublished data
Summary of the method: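 Cells were loaded with the ratiometric intracellular dye Indo-1, and the calcium response was recorded on addition of SDF-1α.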

[4] = test system: CEM-NKr cells; test: Cell migration of CEM-NKr cells; assay type: cell-based, human; conditions: unpublished data
Summary of the method: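 Cells in chemotaxis buffer (HBSS with Ca2+, Mg2+, 0.1% BSA) were placed above a 3 or 5 μm pore filter, sized to the cells, with chemokine in the lower chamber. After 90 min at 37°C, filters were removed, CyQuant was added to the lower chamber, and migrated cells were read at 540 nm.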

[5] = test system: human lung carcinoma A549; test: A549 human lung carcinoma xenograft model; assay type: in vivo, mouse; conditions: 2 mg/kg intraperitoneally every 2 d; vs vehicle control, P < 0.005
[6] = target: human CXCR7 (RDC1) (Homo sapiens, UniProt P25106); test: Radioligand; assay type: binding
Sequence of human CXCR7 (RDC1) (P25106 whole entry): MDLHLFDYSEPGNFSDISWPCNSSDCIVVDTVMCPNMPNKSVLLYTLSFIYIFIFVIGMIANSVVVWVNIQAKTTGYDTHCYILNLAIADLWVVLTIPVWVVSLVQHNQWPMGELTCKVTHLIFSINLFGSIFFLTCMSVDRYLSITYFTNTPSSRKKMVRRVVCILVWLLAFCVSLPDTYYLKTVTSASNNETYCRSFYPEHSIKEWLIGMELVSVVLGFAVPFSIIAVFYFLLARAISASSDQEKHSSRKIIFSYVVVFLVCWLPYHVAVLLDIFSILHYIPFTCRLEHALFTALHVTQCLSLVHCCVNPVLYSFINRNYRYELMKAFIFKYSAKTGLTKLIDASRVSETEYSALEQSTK

[7] = target: CXCR7 (SDF-1 binding site on fetal liver cells) (Mus musculus, UniProt P56485); conditions: 125I SDF-1
Sequence of CXCR7 (SDF-1 binding site on fetal liver cells) (P56485 whole entry): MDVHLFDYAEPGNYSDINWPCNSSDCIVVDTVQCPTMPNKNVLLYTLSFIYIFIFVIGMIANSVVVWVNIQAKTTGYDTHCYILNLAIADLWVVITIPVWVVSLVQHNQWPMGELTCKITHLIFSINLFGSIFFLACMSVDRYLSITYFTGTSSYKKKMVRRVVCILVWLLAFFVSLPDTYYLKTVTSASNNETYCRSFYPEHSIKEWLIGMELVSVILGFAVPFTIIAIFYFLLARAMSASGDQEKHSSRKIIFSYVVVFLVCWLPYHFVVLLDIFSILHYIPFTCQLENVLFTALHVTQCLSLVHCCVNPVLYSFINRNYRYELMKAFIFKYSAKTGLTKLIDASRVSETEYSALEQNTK

[8] = target: CXCR7 on mouse B cell lymphoma BCL1 (Mus musculus, UniProt P56485); test: 125I SDF-1 binding profile on BCL1 cells; conditions: Fig. 3 B; 100 nM chemokine, 10 μM small molecules
Sequence of CXCR7 on mouse B cell lymphoma BCL1 (P56485 whole entry): as above
Summary of the method: (§1)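 Intact cells bound 125I SDF-1 with or without 100 nM unlabelled chemokine, 10 μM CXCR7 antagonist or 10 μM CXCR4 antagonist. Cell-bound radioactivity was counted in a γ counter. CXCR7 binding was taken as binding displaced by unlabelled ligand or the CXCR7 antagonist but not by the CXCR4 antagonist.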

[9] = target: CXCR7 on human cervical carcinoma HeLa cells (Homo sapiens, UniProt P25106); test: 125I SDF-1 binding profile on HeLa cells; conditions: Fig. 3 B; 100 nM chemokine, 10 μM small molecules
Sequence of CXCR7 on human cervical carcinoma HeLa cells (P25106 whole entry): as the sequence (P25106 whole entry) above
Summary of the method: as §1

[10] = test system: MCF-7 cells; test: Calcium mobilization in MCF-7 cells; assay type: cell-based, human; conditions: agonist response
Summary of the method: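 Cells were loaded with the ratiometric dye Indo-1 and stimulated with 10 nM SDF-1α. The intracellular calcium trace was recorded around ligand addition. The analysis was reproduced in at least 10 independent studies.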

[11] = test system: MCF-7 cells; test: Cell migration of MCF-7 cells; assay type: cell-based, human; conditions: agonist response
Summary of the method: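 Cells in HBSS with Ca2+, Mg2+ and 0.1% BSA were placed above a filter (3 or 5 μm pores, chosen by cell size) in a 96-well microchamber, with chemokine below. After 90 min at 37°C in humidified air, the filter was removed. Cells in the lower chamber were quantified with CyQuant fluorescence at 540 nm.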

Sequence of CXCR7 (SDF-1 binding site on MCF-7 cells) (P25106 whole entry): as above
Sequence of CXCR4 (CEM-NKr cells) (P61073 whole entry): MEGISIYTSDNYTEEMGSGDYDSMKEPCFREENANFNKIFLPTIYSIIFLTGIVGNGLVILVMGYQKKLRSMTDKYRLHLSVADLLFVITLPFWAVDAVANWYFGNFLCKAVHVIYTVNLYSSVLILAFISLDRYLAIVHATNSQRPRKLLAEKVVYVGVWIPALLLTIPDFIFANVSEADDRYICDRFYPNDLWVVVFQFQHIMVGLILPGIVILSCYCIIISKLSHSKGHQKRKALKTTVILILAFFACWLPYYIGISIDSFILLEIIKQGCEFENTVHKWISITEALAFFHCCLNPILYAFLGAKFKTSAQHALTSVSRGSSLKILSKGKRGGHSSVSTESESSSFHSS

Molecule: c1cc(CN2CCCNCCNCCCNCC2)ccc1CN1CCCNCCNCCCNCC1 [AMD3100]
- inhibition of 125I SDF-1 binding to MCF-7 cells (in words) [1]: not to MCF-7 cells
- inhibition of 125I SDF-1 binding to CEM-NKr cells (in words) [2]: inhibited binding
- inhibition of SDF-1-induced calcium mobilization in CEM-NKr cells [3]: inhibited all functions
- inhibition of SDF-1-induced cell migration of CEM-NKr cells [4]: inhibited all functions

Molecule: N[C@@H](Cc1ccc(N(CCCl)CCCl)cc1)C(=O)O [Melphalan]
- tumor volume at 49 d, A549 model (positive control) [5]: reduced tumor volume

Molecule: I-TAC: CXC chemokine interferon-inducible T cell α chemoattractant, also known as CXCL11
- inhibition of 125I SDF-1 binding to MCF-7 cells (in words) [1]: strongly displaced
- inhibition of 125I SDF-1 binding to RDC1 (CXCR7) transfectants (in words) [6]: blocked
- inhibition of the SDF-1 binding site of E13 embryos of CXCR4-/- mice [7]: inhibited
- inhibition of 125I SDF-1 binding to BCL1 cells [8]: inhibited
- inhibition of 125I SDF-1 binding to HeLa cells [9]: inhibited
- chemokine-induced calcium mobilization in MCF-7 cells [10]: failed to induce
- chemokine-induced migration of MCF-7 cells [11]: failed to induce

Molecule: IP10: chemokine IP10 (CXCL10), thought to bind only CXCR3
- inhibition of 125I I-TAC binding to MCF-7 cells (in words) [1]: no inhibitory effect
- inhibition of 125I SDF-1 binding to MCF-7 cells (in words) [1]: no inhibitory effect

Molecule: Mig: chemokine Mig (CXCL9), thought to bind only CXCR3
- inhibition of 125I I-TAC binding to MCF-7 cells (in words) [1]: no inhibitory effect
- inhibition of 125I SDF-1 binding to MCF-7 cells (in words) [1]: no inhibitory effect
